Activity calls are given as the source filed them. The rule behind the calls is not given here.
Columns and labels:
[1] = test system: Mus musculus; experiment: Induction of CNS depressant activity in ip dosed ddk mouse assessed as protection against maximal electroshock-induced tonic hind limb extensor seizures administered 30 mins prior to electroshock challenge; assay type: functional; conditions: Central nervous system
Procedure, shortened: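 Six mice per group were dosed ip with compound suspended in CMC solution. After 30 min, a 25 mA alternating current was delivered through corneal electrodes for 0.15 s. ED50 was estimated from the number of mice protected against the tonic hind limb extensor component.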

[2] = Acute toxicity in ip dosed ddk mouse assessed as lethality after 72 hrs; assay type: organism-based; conditions: in vivo
[3] = test system: Mus musculus; experiment: Induction of CNS depressant activity in ip dosed ddk mouse assessed as loss of righting reflex activity over 20 secs; assay type: functional; conditions: Central nervous system
Procedure, shortened: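 Groups of six mice received compound ip as a suspension in CMC solution. Each mouse was laid on its back at 15, 30, 60, 90 and 120 min. The reflex was scored as lost if the animal stayed supine over 20 s. ED50 was estimated from the number of mice losing the reflex.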

[4] = test system: Mus musculus; experiment: Induction of CNS depressant activity in ip dosed ddk mouse after 30 mins by rotating rod test; assay type: functional; conditions: Central nervous system, 0.5 h
Procedure, shortened: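 Compound was given ip to groups of six mice as a suspension in CMC solution. At 30 min each mouse was set on a rotating rod (3.5 cm diameter, 14 rpm) for 1 min. ED50 was estimated from the number of mice falling off the rod twice during the test.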

[5] = test system: Mus musculus; experiment: Induction of CNS depressant activity in ip dosed ddk mouse assessed as protection against pentylenetetrazole-induced tonic extensive convulsions administered 30 mins prior to pentylenetetrazole challenge; assay type: functional; conditions: Central nervous system
Procedure, shortened: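 In groups of six mice, compound was injected ip as a suspension in CMC solution. Pentylenetetrazole 125 mg/kg was given sc 30 min later. ED50 was estimated from the number of mice protected against death from tonic extensive convulsions within 1 h of the convulsant.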

[6] = test system: Mus musculus; experiment: Induction of CNS depressant activity in ip dosed ddk mouse assessed as excitation incidence during loss of righting reflex activity over 20 secs; assay type: functional, organism-based; conditions: Central nervous system

Row | SMILES | ED50 [1] | MTD at 72 h [2] | ED50 [3] | ED50 [4] | ED50 [5] | LD50 at 72 h [2] | Activity [6]
1 | Cc1ccccc1-n1c(CF)nc2ccc(Cl)cc2c1=O | > 150 mg/kg | ≥ 300 mg/kg | > 150 mg/kg | > 150 mg/kg | > 150 mg/kg |  | 
2 | Cc1ccccc1-n1c(CF)nc2cccc(Cl)c2c1=O | 40.3 mg/kg | ≥ 300 mg/kg | 95.7 mg/kg | 37.6 mg/kg | 34.9 mg/kg |  | 
3 | O=c1c2ccccc2nc(CF)n1-c1ccccc1 | 116 mg/kg | ≥ 300 mg/kg | 130 mg/kg | 98 mg/kg | 95.3 mg/kg |  | 
4 | Cc1c(Cl)cccc1-n1c(CF)nc2ccccc2c1=O | 15 mg/kg |  | 18.4 mg/kg | 15 mg/kg | 16.1 mg/kg | 1560 mg/kg | 
5 | O=c1c2ccccc2nc(CF)n1-c1ccc(Cl)cc1Cl | 8.1 mg/kg | 100 mg/kg | 18.7 mg/kg |  | 16.3 mg/kg |  | Active
6 | Cc1ccccc1-n1c(C)nc2ccccc2c1=O [METHAQUALONE] | 35.2 mg/kg |  | 31.6 mg/kg | 33.7 mg/kg | 36.7 mg/kg | 542 mg/kg | 
7 | Cc1ccccc1-n1c(CF)nc2ccc(N)cc2c1=O [AFLOQUALONE] | 13.3 mg/kg |  | 35.1 mg/kg | 15.6 mg/kg | 5.4 mg/kg | 315 mg/kg | 
8 | Cc1ccccc1-n1c(CF)nc2ccccc2c1=O | 25.2 mg/kg |  | 19.9 mg/kg | 35.1 mg/kg | 26.6 mg/kg | 710 mg/kg | 
9 | Cc1ccccc1-n1c(C)nc2ccc(N)cc2c1=O | 25.4 mg/kg |  | 28.1 mg/kg | 27.9 mg/kg | 8.1 mg/kg |  | 
10 | Cc1ccccc1-n1c(CF)nc2ccc([N+](=O)[O-])cc2c1=O | > 150 mg/kg | ≥ 300 mg/kg | > 150 mg/kg | > 150 mg/kg | > 150 mg/kg |  | 
11 | Cc1cc(Cl)ccc1-n1c(CF)nc2cccc(Cl)c2c1=O | > 150 mg/kg | ≥ 300 mg/kg | > 150 mg/kg | > 150 mg/kg | 88.4 mg/kg |  | 
12 | CC(=O)Nc1ccc2nc(CF)n(-c3ccccc3C)c(=O)c2c1 | > 150 mg/kg | ≥ 300 mg/kg | > 150 mg/kg | > 150 mg/kg | 75.2 mg/kg |  | 
13 | Cc1cc(Cl)ccc1-n1c(CF)nc2ccccc2c1=O | 14.1 mg/kg |  | 18.7 mg/kg |  | 16.3 mg/kg | 432 mg/kg | Active

Reference: ChEMBL document CHEMBL3244363, “Studies on biologically active halogenated compounds. 1. Synthesis and central nervous system depressant activity of 2-(fluoromethyl)-3-aryl-4(3H)-quinazolinone derivatives” (J Med Chem, 1979)
